Columns and labels:
THP-1 = test: Inhibition of TNF-alpha production was determined in THP-1cells after LPS activation by Enzyme immunoassay; assay type: functional, cell-based; settings: Homo sapiens
How it was run: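 Human monocytic THP-1 cells treated 30 min before LPS activation, then incubated 3 h. TNF-α in the output measured by competitive enzyme immunoassay and IC50 derived. Values are mean of two experiments with standard deviation. PDTC served as control.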

Jurkat = test: Inhibition of IL-2 production was determined in Jurkat cells after PMA/PHA activation by Enzyme immunoassay; assay type: functional, cell-based; settings: Homo sapiens
How it was run: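 Human Jurkat leukemia T-cells exposed to test agents 30 min before PMA activation. Cell-free supernatants collected after 24 h and total IL-2 quantified by competitive enzyme immunoassay. Dose–response tested up to 10 μM. IC50 derived. PDTC control included in all experiments.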

CCRF-CEM = test: Inhibition of cell growth in CEM leukemia T cells was determined; assay type: functional; settings: Homo sapiens
[1] = system: Nuclear factor NF-kappa-B (Homo sapiens); test: Inhibition of DNA binding of NF-uM) PMA/PHA activated Jurkat cells; No significant inhibition

Nc1nc(C2=C3C(=Nc4ccccc43)C(=O)NCC2)c(O)[nH]1
IC50 (THP-1): 8160 nM | IC50 (Jurkat): 3550 nM | GI50 (CCRF-CEM): 1730 nM

Cn1c2c(c3ccccc31)/C(=C1\N=C(N)NC1=O)CCNC2=O
inhibition [1]: No effect | IC50 (THP-1): > 10000 nM | IC50 (Jurkat): > 10000 nM | GI50 (CCRF-CEM): 14300 nM

NC1=NC(=O)/C(=C2\CCNC(=O)c3[nH]c(Br)cc32)N1 [HYMENIALDISINE]
IC50 (THP-1): 1360 nM | IC50 (Jurkat): 2410 nM | GI50 (CCRF-CEM): 1610 nM
